# Where two headings read alike, the source gives them in different places.
# Columns and labels:
# [1] = biological target: NaV1.5 (Homo sapiens, UniProt Q14524); assay: automated patch-clamp; assay type: cell-based; conditions: for decrease of NaV1.5 current: up to the highest tested concentration of 90 μM, attributable to current rundown
# [2] = tested on: rabbit Purkinje fibers; assay: current clamp action potential recording on excised rabbit Purkinje fibers; conditions: for effect on membrane and AP parameters: 0.3 μM, any beating rate
# In short: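 Purkinje fibers came from male New Zealand rabbits (1.7–2.1 kg). They were superfused at 10 mL/min and 36 ± 1 °C with bicarbonate buffer at pH 7.4. APs were recorded with 3 M KCl microelectrodes under pacing at 3, 1 and 0.25 Hz. Test compound (0.3, 3, 10, 30 μM) was applied for 30 min each, ascending, followed by 30 min washout; n = 6. Analysis used ANOVA with Dunnett versus baseline.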
# [3] = biological target: T1, Kir2.1 (Homo sapiens, UniProt P63252); assay: automated patch-clamp; assay type: cell-based; conditions: levorotatory enantiomer the most potent
# T1 sequence (P63252 1-427): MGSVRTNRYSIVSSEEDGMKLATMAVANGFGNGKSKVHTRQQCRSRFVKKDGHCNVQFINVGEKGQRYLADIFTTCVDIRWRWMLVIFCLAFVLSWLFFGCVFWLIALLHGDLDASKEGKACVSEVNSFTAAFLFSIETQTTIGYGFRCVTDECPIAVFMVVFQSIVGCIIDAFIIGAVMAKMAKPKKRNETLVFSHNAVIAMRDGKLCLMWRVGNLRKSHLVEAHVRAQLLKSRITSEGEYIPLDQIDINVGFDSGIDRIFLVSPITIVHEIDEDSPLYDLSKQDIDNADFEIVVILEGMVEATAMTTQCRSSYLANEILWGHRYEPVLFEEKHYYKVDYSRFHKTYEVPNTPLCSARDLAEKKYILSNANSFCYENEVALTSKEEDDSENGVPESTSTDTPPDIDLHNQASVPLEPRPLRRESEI
# [4] = in vitro; ref McLachlan et al., 1993; cited from earlier work
# [5] = biological target: hERG (Homo sapiens, UniProt Q12809); assay: automated patch-clamp; assay type: cell-based; conditions: ratio of IC50 values
# [6] = tested on: human immune-deficiency virus serotype 1; conditions: human T-cell lines and macrophage hybridoma; ref Chiang et al., 1996; cited from earlier work
# [7] = ref Wainer et al., 1994; cited from earlier work
# [8] = tested on: Plasmodium falciparum; conditions: isolates grown in human erythrocytes; ref Warhurst et al., 2003; cited from earlier work
# [9] = biological target: CaV1.2/β2/α2δ1 (Homo sapiens, UniProt Q13936); assay: automated patch-clamp; assay type: cell-based; conditions: CdCl2 0.2 mM, end of recording
# [10] = biological target: KV7.1/minK (Homo sapiens, UniProt P51787); assay: automated patch-clamp; assay type: cell-based
# [11] = biological target: T2, KV4.3/KChIP2.2 (Homo sapiens, UniProt Q9UK17); assay: automated patch-clamp; assay type: cell-based
# T2 sequence (Q9UK17 1-655): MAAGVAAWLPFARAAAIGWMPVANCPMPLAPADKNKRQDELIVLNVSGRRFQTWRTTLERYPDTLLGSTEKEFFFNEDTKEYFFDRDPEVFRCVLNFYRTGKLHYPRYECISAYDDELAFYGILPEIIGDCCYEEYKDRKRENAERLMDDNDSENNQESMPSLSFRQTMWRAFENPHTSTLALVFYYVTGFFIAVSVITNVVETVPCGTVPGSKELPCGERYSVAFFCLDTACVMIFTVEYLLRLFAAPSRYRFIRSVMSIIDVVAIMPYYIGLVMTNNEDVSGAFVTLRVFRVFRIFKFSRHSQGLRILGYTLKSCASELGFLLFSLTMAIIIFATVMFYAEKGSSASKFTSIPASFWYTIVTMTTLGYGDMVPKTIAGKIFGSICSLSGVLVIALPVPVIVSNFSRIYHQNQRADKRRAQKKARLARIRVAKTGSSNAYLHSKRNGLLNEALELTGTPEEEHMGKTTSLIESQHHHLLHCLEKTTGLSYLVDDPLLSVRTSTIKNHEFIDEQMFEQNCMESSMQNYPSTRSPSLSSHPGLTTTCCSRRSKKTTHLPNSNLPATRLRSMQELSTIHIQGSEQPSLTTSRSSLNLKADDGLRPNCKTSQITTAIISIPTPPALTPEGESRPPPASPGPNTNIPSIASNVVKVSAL
# T2 sequence (Q9NS61 1-252 isoform Q9NS61-2 partner): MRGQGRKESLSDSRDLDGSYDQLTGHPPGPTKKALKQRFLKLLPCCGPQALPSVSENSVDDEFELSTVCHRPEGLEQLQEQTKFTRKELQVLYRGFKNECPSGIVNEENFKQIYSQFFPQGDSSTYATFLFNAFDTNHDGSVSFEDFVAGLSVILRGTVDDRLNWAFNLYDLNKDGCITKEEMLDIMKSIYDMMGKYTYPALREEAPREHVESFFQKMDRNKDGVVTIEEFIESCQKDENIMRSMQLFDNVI
# In short: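 CHO cells constitutively expressing human KV4.3/KChIP2.2 were whole-cell recorded at room temperature. Cells were held at −80 mV and stepped to +20 mV with 500 ms pulses. Test compound was applied at six cumulative ascending concentrations up to 90 μM in 0.3% or 1% DMSO with 1% Pluronic F-68. Leak was removed with 30 μM SKF-96365. Integral charge was normalized to pre-drug, and IC50 was fitted sigmoidally (0–100% constrained) with 95% CI.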
# [12] = tested on: human recombinant KV7.1; conditions: 30 μM, manual patch-clamp; ref Crumb et al., 2016; cited from earlier work
# [13] = biological target: T1, Kir2.1; conditions: read-out: IC50 Kir2.1; manual patch-clamp; ref Crumb et al., 2016; cited from earlier work
# [14] = tested on: Kir2.1; conditions: read-out: IC50 Kir2.1 outward component; ref Rodriguez-Menchaca et al., 2008; cited from earlier work
# [15] = tested on: human recombinant NaV1.5; conditions: 30 μM, manual patch-clamp; ref Crumb et al., 2016; cited from earlier work
# [16] = tested on: human recombinant CaV1.2; conditions: 30 μM, manual patch-clamp; ref Crumb et al., 2016; cited from earlier work
# [17] = tested on: human recombinant KV4.3; conditions: 30 μM, manual patch-clamp; ref Crumb et al., 2016; cited from earlier work
# [18] = HCQ monotherapy, meta-analysis of 28 clinical studies; ref Oscanoa et al., 2020; cited from earlier work
# [19] = tested on: hERG; conditions: read-out: IC50 hERG; QPatch II platform; ref Okada et al., 2021; cited from earlier work
# [20] = ref Carlsson et al., 2020; cited from earlier work
# [21] = tested on: Kir2.1; conditions: read-out: IC50 Kir2.1; QPatch II platform; ref Okada et al., 2021; cited from earlier work
# [22] = tested on: human adult cardiomyocytes; conditions: potassium in buffer decreased from 4 mM to 2.5 mM; ref Jordaan et al., 2021; cited from earlier work
# Sequence of NaV1.5 (Q14524 whole entry): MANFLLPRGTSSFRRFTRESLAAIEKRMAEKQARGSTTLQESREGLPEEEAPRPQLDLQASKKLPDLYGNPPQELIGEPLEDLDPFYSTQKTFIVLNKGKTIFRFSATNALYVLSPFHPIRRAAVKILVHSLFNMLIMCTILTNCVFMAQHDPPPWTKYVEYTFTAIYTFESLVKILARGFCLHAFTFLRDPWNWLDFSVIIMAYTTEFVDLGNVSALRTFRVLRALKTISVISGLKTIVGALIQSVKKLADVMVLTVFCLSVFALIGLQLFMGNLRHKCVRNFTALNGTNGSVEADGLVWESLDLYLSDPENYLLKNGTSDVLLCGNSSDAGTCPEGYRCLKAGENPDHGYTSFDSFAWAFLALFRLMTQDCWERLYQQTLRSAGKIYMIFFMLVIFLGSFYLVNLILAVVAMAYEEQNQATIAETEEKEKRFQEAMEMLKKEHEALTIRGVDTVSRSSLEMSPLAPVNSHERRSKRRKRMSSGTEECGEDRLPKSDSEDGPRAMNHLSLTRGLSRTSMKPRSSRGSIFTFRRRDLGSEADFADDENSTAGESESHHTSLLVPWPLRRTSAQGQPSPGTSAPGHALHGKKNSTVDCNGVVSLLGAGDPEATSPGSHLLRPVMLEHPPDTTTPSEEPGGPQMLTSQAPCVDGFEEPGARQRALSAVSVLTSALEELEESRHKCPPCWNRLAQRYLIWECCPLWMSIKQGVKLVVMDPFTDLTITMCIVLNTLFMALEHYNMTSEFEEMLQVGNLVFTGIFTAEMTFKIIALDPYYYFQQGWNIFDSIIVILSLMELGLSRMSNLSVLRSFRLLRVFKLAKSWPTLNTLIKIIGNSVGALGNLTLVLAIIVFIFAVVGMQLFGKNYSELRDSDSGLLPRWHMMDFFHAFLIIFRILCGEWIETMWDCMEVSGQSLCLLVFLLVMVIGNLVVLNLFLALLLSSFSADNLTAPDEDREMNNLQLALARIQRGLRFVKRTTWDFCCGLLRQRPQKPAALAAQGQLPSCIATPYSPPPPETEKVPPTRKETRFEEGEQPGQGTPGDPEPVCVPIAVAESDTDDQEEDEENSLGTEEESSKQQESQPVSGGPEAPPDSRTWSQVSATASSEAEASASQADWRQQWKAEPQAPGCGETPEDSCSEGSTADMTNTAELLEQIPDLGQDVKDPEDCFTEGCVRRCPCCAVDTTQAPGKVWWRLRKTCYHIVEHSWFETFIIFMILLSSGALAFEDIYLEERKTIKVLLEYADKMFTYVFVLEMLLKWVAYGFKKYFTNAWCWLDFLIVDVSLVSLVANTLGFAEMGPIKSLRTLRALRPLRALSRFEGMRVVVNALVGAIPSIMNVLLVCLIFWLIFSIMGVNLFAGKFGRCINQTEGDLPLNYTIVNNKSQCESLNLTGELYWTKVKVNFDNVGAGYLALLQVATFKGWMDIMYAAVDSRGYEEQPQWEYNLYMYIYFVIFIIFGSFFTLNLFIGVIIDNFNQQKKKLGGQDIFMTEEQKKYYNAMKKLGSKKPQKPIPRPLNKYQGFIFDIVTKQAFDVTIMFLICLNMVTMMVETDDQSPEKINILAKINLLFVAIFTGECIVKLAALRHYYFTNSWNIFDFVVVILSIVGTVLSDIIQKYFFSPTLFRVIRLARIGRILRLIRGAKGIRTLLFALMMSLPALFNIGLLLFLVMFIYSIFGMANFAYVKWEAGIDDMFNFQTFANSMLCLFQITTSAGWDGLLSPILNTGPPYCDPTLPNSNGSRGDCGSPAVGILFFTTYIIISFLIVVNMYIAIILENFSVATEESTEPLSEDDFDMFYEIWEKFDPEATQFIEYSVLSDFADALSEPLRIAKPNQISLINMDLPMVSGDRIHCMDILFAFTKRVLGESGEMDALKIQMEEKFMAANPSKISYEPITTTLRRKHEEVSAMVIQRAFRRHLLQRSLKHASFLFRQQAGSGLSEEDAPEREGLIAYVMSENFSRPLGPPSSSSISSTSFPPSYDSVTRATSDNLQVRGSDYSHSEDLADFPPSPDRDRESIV
# Sequence of KV7.1/minK (P51787 whole entry): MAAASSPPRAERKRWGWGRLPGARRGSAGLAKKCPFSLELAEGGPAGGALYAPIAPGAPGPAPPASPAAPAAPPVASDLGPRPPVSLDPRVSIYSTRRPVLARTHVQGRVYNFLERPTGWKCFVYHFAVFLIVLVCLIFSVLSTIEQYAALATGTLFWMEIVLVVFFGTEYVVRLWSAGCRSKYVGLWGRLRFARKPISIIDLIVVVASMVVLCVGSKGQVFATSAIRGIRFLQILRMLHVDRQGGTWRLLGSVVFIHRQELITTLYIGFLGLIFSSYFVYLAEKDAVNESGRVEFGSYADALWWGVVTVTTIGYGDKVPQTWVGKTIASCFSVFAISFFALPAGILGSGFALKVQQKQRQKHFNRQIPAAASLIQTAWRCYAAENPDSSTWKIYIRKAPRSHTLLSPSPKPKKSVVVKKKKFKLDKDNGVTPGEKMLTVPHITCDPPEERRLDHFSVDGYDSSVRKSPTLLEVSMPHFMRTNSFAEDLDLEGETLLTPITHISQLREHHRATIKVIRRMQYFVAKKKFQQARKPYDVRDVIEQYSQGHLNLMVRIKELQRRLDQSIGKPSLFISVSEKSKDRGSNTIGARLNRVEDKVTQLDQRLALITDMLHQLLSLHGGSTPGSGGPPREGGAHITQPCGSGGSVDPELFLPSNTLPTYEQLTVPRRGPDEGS
# Sequence of hERG (Homo sapiens, UniProt Q12809) (Q12809 whole entry): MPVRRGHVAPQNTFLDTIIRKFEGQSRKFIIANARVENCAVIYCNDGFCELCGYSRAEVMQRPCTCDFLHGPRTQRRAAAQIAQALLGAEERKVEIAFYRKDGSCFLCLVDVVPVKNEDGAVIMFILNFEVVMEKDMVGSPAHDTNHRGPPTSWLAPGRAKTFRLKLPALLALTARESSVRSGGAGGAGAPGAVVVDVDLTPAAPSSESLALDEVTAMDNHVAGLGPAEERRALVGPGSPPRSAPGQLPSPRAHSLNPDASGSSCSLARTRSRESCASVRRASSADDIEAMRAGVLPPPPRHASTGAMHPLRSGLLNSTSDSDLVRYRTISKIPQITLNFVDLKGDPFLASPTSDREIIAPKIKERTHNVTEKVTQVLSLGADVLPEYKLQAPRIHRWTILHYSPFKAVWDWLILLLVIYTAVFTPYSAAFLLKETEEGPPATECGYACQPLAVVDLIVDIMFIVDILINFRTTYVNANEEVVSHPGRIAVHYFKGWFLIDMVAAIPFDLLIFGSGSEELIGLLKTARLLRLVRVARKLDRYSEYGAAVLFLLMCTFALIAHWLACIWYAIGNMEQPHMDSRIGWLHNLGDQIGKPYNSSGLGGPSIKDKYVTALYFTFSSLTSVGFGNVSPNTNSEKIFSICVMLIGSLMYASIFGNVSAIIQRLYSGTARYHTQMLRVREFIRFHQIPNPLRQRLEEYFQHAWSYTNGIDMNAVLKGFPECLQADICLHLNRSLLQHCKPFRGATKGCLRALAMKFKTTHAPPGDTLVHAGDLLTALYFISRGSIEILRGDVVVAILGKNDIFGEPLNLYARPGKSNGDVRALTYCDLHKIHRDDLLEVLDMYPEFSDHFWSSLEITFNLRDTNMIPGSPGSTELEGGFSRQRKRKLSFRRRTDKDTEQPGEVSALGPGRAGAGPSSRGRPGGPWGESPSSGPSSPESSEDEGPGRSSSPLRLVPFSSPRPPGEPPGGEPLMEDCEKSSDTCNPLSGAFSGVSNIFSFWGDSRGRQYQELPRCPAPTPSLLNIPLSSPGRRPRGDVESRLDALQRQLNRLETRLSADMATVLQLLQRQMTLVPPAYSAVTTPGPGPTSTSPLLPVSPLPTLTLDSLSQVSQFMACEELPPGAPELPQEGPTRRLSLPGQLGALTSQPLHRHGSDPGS
compound,measurement,setting,value
CCN(CCO)CCCC(C)Nc1ccnc2cc(Cl)ccc12 (stereo not drawn) [R(-)HCQ],decrease of NaV1.5 current,[1],below 10%
same,effect on membrane and AP parameters,[2],neither R(-)HCQ nor S(+)HCQ had a significant effect
same,autogenic activity,[2]; 10 μM and 30 μM,inducing autogenic activity
same,decrease of median resting membrane potential,"[2]; 30 μM, 60 bpm (1 Hz)",20%
same,increase of AP duration at near complete repolarization (APD90),"[2]; 30 μM, 180 bpm, n = 2 readings",25%
same,early after depolarizations (EADs),[2]; any concentration and pacing rate,no torsadogenic early after depolarizations (EADs) events were observed
same,block-potency ratio of the enantiomers against Kir2.1,[3],two-fold
same,free fraction (plasma protein binding),[4],63%
same,greater potency of R(-)HCQ over S(+)HCQ on hERG,[5],3.7 fold
same,"inhibition of HIV-1 replication, comparison of enantiomers",[6],equipotent
same,accumulation in ocular tissue,[7],preferential accumulation
same,"inhibition of Plasmodium falciparum proliferation, comparison of enantiomers",[8],identical IC50 values
[Cl][Cd][Cl] [CdCl2],effect on CaV1.2 currents,[9],inhibited all the currents
CC(C)COCC(CN(Cc1ccccc1)c1ccccc1)N1CCCC1 (stereo not drawn) [bepridil],IC50,[1],2.5 µM
same,IC50,[10],7.2 µM
same,IC50,[11],11 µM
"CCN(CC)CCCC(C)Nc1ccnc2cc(Cl)ccc12 (stereo not drawn) [CQ, chloroquine]",inhibition of KV7.1,[12],less than 20%
same,IC50,[13],11 µM
same,IC50,[14],9 µM
same,inhibition of NaV1.5,[15],less than 20%
same,inhibition of CaV1.2,[16],less than 20%
same,inhibition of KV4.3,[17],less than 20%
CCN(CCO)CCC[C@H](C)Nc1ccnc2cc(Cl)ccc12 [S(+)HCQ],decrease of NaV1.5 current,[1],below 10%
same,effect on membrane and AP parameters,[2],neither R(-)HCQ nor S(+)HCQ had a significant effect
same,abnormal AP exhibiting EADs,"[2]; 10 μM, 15 bpm",one of the six fibers
same,increase of median APD90,"[2]; 10 μM, 15 bpm",56%
same,median APD90 duration in presence of drug,"[2]; 10 μM, 15 bpm",827 ms
same,increase of median APD90,"[2]; 10 μM, 60 bpm",34%
same,median APD90 duration in presence of drug,"[2]; 10 μM, 60 bpm",481 ms
same,increase of median APD90,"[2]; 10 μM, 180 bpm",12%
same,median APD90 duration in presence of drug,"[2]; 10 μM, 180 bpm",246 ms
same,abnormal AP exhibiting EADs,"[2]; 30 μM, 15 bpm, fibers that could follow pacing",one of the four fibers
same,decrease of median resting membrane potential,"[2]; 30 μM, 180 bpm (3 Hz)",11%
same,autogenic activity escaping electrical pacing,"[2]; 30 μM, all rates",two out of six fibers
same,free fraction (plasma protein binding),[4],36%
same,"inhibition of HIV-1 replication, comparison of enantiomers",[6],equipotent
same,"inhibition of Plasmodium falciparum proliferation, comparison of enantiomers",[8],identical IC50 values
"CCN(CCO)CCCC(C)Nc1ccnc2cc(Cl)ccc12 (stereo not drawn) [HCQ, Hydroxychloroquine]",occurrence of QT-prolongations,[18],below 2%
same,IC50,[19],17 µM
same,plasma concentrations relative to blood,[20],two-fold lower
same,IC50,[21],30 µM
same,proarrhythmic risk at reduced potassium,[22],proarrhythmic risk rose significantly
